NPY1 pot ag: NPY-Y1 receptor potentiators or agonists, primary screen, cell-based. 0.37% of 220,000 active. Neuropeptide Y receptor type 1 (Homo sapiens), P25929. NPY-Y1 expressing cells, potentiator/agonist activation. activation, % at 3.6 µM; in the data active = activation above about 33%, passing the limit was not always enough;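 also: cells stimulated with NPY at EC10 then isoproterenol at EC100; 0% = low agonist plus stimulus and 100% = saturating agonist plus stimulus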
NPY-Y2 PAM-ag: NPY-Y2 potentiators or agonists, primary screen, cell-based; cells expressing NPY-Y2, potentiator/agonist read-out; activation, % at 3.6 µM; 0.45% of 220,000 active; AID 1359, 2008; in the data active = activation above about 27%;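 also: cells stimulated with NPY near EC25 plus isoproterenol at EC100; 0% = vehicle plus submaximal agonist and 100% = vehicle plus saturating agonist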
Target sequence (P49146 whole entry, looked up): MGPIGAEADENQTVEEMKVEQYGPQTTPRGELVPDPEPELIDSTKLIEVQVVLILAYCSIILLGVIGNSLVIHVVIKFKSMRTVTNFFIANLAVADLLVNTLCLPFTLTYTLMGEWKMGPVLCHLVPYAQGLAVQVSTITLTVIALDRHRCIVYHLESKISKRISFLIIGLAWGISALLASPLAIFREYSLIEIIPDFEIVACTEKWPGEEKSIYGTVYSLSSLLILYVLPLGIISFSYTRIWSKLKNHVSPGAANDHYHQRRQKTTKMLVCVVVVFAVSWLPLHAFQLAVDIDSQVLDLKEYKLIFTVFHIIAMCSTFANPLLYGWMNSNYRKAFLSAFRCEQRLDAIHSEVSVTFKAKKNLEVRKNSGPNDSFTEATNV
NPY-Y2 antag: NPY-Y2 receptor antagonists, primary screen, cell-based; NPY-Y2 expressing cells, antagonist mode; inhibition, % at 2.7 µM; 0.99% of 140,000 active; AID 793, 2007;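 also: 0% = vehicle with agonist challenge and 100% = reference antagonist with challenge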
NPY Y1 blocker: NPY-Y1 receptor antagonists, primary screen, cell-based; Neuropeptide Y receptor type 1 (Homo sapiens), P25929; HEK293-CNG Y1 cells, membrane potential fluorescence; NPY at EC95, then isoproterenol; inhibition, % at 3.6 µM; 1% of 200,000 active; AID 1040, 2008;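 active = inhibition above the campaign mean inhibition of all tested compounds plus 3 SD, cut at about 20% in these data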;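 also: 0% = DMSO wells given NPY plus isoproterenol and 100% = isoproterenol alone without NPY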
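Assay system: HEK293 cells with Y1 receptor plus CNG channel | Probe or stimulus: NPY (25 nM), isoproterenol (1 µM), Ro 20-1724 (25 µM) | Timing: Compound incubation 1 h at room temperature, readout 45 min post-stimulation | Measured by: Membrane-potential fluorescent dye readout | Benchmarks: High control isoproterenol alone, low control NPY with isoproterenol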
S1P4 agonist: S1P4 receptor agonists, primary screen, cell-based | Sphingosine 1-phosphate receptor 4 (Homo sapiens), O95977 | S1P4-expressing cell line, agonist reporter assay | activation, % at 4.98 µM | 0.35% of 220,000 active; in the data active = activation above about 11%;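 also: 0% = DMSO vehicle and 100% = reference agonist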
S1P4 antag: S1P4 receptor antagonists, primary screen, cell-based; S1P4-expressing cells, antagonist mode, reporter read-out; Sphingosine 1-phosphate receptor 4 (Homo sapiens), O95977; AID 1510, 2009; 0.26% of 220,000 active; inhibition, % at 4.98 µM; in the data active = inhibition above about 29%;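 also: 0% = wells stimulated with agonist and 100% = vehicle wells without agonist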
NPY-Y1 ant conf: NPY-Y1 receptor antagonists, retest of hits, confirmation, HEK293-CNG cells, membrane potential fluorescence, triplicate | shares compounds with NPY Y1 blocker | cAMP; NPY challenge against isoproterenol-raised cAMP | inhibition, % at 3.6 µM | 21% of 1,200 active; in the data active = inhibition above about 20%;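 also: 0% = vehicle with agonist plus stimulus and 100% = stimulus alone without agonist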
NPY2 antag ctr: NPY-Y2 receptor antagonists, selectivity check, confirmation, counter-screen for NPY-Y1 antagonist project, HEK293-CNG cells, membrane potential fluorescence, triplicate; shares compounds with NPY Y1 blocker; AID 1255, 2008; inhibition, % at 3.6 µM; antagonism; cells given NPY, then isoproterenol; 28% of 1,200 active;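 also: 0% = DMSO with agonist challenge and 100% = reference antagonist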
The depositor's hits bear a star; nt = no result given; ! = not active in a repeat. An excerpt weighted towards active compounds, which were near 2.4% of everything screened. Rule as the data show it, unless noted: active = inhibition above about 17%; inactive = the rest.

SMILES	NPY1 pot ag	NPY-Y2 PAM-ag	NPY-Y2 antag	NPY Y1 blocker	S1P4 agonist	S1P4 antag	NPY-Y1 ant conf	NPY2 antag ctr
Cc1cccc(NC(=O)NNC(=O)c2cc(-c3ccccc3Cl)nc3ccccc23)c1	-8.9	-6.8	7.3	-0.5	-0.5	-4.7	nt	nt
CCC(C)NC(=O)CN1C(=O)NC2(CCc3ccccc3C2)C1=O (centres undefined)	3.8	-4.9	nt	2.6	0.4	-9.1	nt	nt
CC(C)(C)c1cc(NCCCn2ccnc2)n2ncc(-c3ccc(Cl)cc3)c2n1	33.1	19.1	-4.0	-4.4	0.0	9.8	nt	nt
COc1cc(/C=C2\S/C(=N/S(=O)(=O)Cc3ccccc3)NC2=O)c([N+](=O)[O-])cc1OC	-5.2	-6.0	nt	nt	-1.0	-3.3	nt	nt
Cc1cc(C)n(-c2ccc(Cl)c(C(=O)Nc3cc(C(F)(F)F)ccc3Cl)n2)n1	7.5	-0.1	2.6	0.6	-0.6	4.9	nt	nt
O=S(=O)(c1ccc(Br)cc1)n1c(Cc2ccccc2)nc2ccccc21	2.8	-3.9	3.8	20.8*	-0.3	-10.6	3.1	4.2
COc1ccc(C(=O)C2CCCN(Cc3cccn3-c3ccccn3)C2)cc1F (centres undefined)	55.2*	44.5*	nt	21.9*	-1.3	-5.3	13.7	-1.0
COc1ccc(S(=O)(=O)Nc2cccc(F)c2)cc1C	-5.7	14.2	nt	3.2	-2.1	-0.2	nt	nt
COCC(=O)NCCNc1nc2ccc(C)cc2cc1C	-17.9	-1.2	3.0	-0.3	-0.1	1.3	nt	nt
O=S(=O)(NCc1ccc2c(c1)OCO2)c1ccc2c(c1)oc1ccccc12	-29.8	-8.9	8.5	21.5*	1.9	-6.1	16.9	19.0*
OCCC1CN(CC(c2ccccc2)c2ccccc2)CCN1C1CCCC1 (centres undefined)	1.2	-19.0	nt	23.0*	1.5	-2.2	12.4	9.8
Cc1nn(-c2ccccc2)c(Oc2ccc(F)cc2)c1/C=N/n1cnnc1	-0.3	3.9	4.3	20.2*	-1.1	-4.5	4.8	0.8
Cc1cccc(NC(=S)NC(=O)c2cc(-c3ccccc3)nc3ccccc23)c1	-14.0	-2.7	7.5	20.8*	0.5	-13.8	15.5	19.8*
CN(C)c1ccc(-c2nn3c(-c4ccc(Cl)cc4)nnc3s2)cc1	3.5	2.2	3.8	4.6	0.8	-23.9	nt	nt
Cc1cc(Cl)c(S(=O)(=O)N/N=C/c2ccc3c(c2)OCO3)c(Cl)c1	-22.5	-5.2	7.1	20.3*	0.7	-4.5	8.8	13.8
CC(Sc1nnc2ccccn12)C(=O)NCc1ccc2c(c1)OCO2 (centres undefined)	2.4	-1.1	nt	-3.7	0.1	-22.9	nt	nt
COC(CNC(=O)c1cccnc1)OC	3.3	1.6	nt	-5.6	1.8	-8.9	nt	nt
N#Cc1nc(-c2ccccc2F)oc1NCc1cccc2c1OCO2	-40.3	-52.7	14.2	28.3*	-0.7	-32.6	5.7	6.8
Cc1ccc(CNC(=O)c2ccc(NS(=O)(=O)c3c(C)noc3C)cc2)cc1	-6.8	-2.8	10.3	27.6*	0.3	-8.1	10.6	10.1
CC(/C=C/c1ccc(C)o1)=C\C(=O)O	-3.5	6.0	8.1	22.4*	-1.4	4.9	4.3	5.5
c1ccc(COc2ccccc2CNC23CC4CC(CC(C4)C2)C3)cc1	-63.7	-21.9	nt	158.0*	0.2	25.0	110.5*	70.4*
CCCCCCC(=O)Nc1c2c(nc3ccccc13)N(C)CC2	-34.5	0.0	9.9	24.5*	-1.2	3.2	6.2	8.4
CC(C)(C)C(=O)Oc1ccc2cc(-c3ccc4ccccc4n3)c(=O)oc2c1	-3.7	-2.6	2.7	-0.1	0.8	1.9	nt	nt
O=C(COC(=O)c1c(Cl)ccc(Cl)c1Cl)NC1CCS(=O)(=O)C1 (centres undefined)	-13.3	-7.4	nt	-1.0	0.8	-9.2	nt	nt
CC(C)(C)n1nnnc1CN(Cc1ccc(F)cc1)Cc1ccco1	-1.5	-1.0	7.3	5.0	-0.1	-22.4	nt	nt
SMILES	NPY1 pot ag	NPY-Y2 PAM-ag	NPY-Y2 antag	NPY Y1 blocker	S1P4 agonist	S1P4 antag	NPY-Y1 ant conf	NPY2 antag ctr
COc1cccc(OCCNC(=O)Nc2cc(F)c(F)cc2Cl)c1	-18.7	-24.3	nt	5.8	-1.6	-4.4	nt	nt
Cc1nn(CC(=O)NCc2ccco2)c(C)c1[N+](=O)[O-]	1.8	2.5	nt	nt	0.9	-2.1	nt	nt
COc1ccc(C=O)cc1Cn1c(C)cc(C)c(C#N)c1=O	-7.2	13.8	nt	5.4	1.9	5.0	nt	nt
O=C(CCC1CCCCC1)NCc1ccccn1	0.6	2.6	0.4	2.2	-1.8	-28.0	nt	nt
CC(C)n1cc(NC(=O)c2cc(-c3ccccc3)on2)cn1	-32.6	-26.9	9.0	23.6*	1.0	-0.7	4.6	13.6
COc1ccc(-c2cc(-c3n[nH]c(=S)n3-c3cccc4ccccc34)[nH]n2)cc1	-23.0	-28.2	nt	54.6*	1.3	-4.8	85.2*	101.1*
CCCCNCC(O)(c1ccc(Cl)cc1)c1ccc(Cl)cc1	-10.6	-18.2	nt	25.6*	2.3	-12.6	19.1	17.3*
O=C(CSc1nnc(Cc2ccccc2)n1Cc1ccco1)NC12CC3CC(CC(C3)C1)C2	3.7	0.5	10.0	22.6*	0.1	15.8	4.8	3.8
Cc1ccc(S(=O)(=O)N2CCOCC2)cc1NC(=O)CN1CCC(Cc2ccccc2)CC1	-9.0	-37.6	nt	30.4*	0.8	14.3	11.3	14.8
CCOc1ccc(CCNC(=O)COC(=O)c2cc(OC)cc(OC)c2)cc1OCC	-2.2	10.8	nt	-3.4	-1.1	-12.0	nt	nt
CN1CCN(CCCC(=O)c2ccc(C3CCCC3)cc2)CC1	-51.4	-10.8	10.9	26.3*	0.4	-33.6	10.6	15.5
CN(Cc1cc(=O)n2ccsc2n1)c1ccccc1	12.7	4.9	2.0	4.7	1.7	3.4	nt	nt
Cc1nsc(Nc2ccccc2)c1C#N	14.3	2.2	nt	-0.7	-0.2	-11.2	nt	nt
COc1ccc(C(=S)Nc2ccc(C)cc2)cc1	-2.8	6.4	4.9	3.9	0.9	5.1	nt	nt
CC1=CC(C)(C)n2c(O)c(N=N)c3cc(C)cc1c32	-58.7	-5.3	10.9	22.7*	-3.8	1.2	13.7	21.6*
Cc1ccccc1-c1nc(CS(=O)CC(=O)NCCCN(C)c2ccccc2)c(C)o1 (centres undefined)	-28.7	8.3	2.6	6.9	-0.3	-16.7	nt	nt
